Data set [1] in a line: Protectivity index is the ratio of TD50 /MES ED50 from Phase-IV evaluation. The class given is functional. In outline: (§1)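 MES protection: hind-limb tonic extension abolished. sc Met: pentylenetetrazole 85 mg/kg as 0.5% solution sc, 30 min observation; protection: no threshold clonic seizure of 5 s or more. Toxicity: failing to stay 1 min on a 6 rpm rod. PI = TD50/MES ED50.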

Data set [2] in a line: Neurologic toxicity activity was determined by rotarod toxicity test (Phase II Pharmacological Evaluation). As to conditions: mouse, in vivo. The data set is classed as organism-based.
The species named for data set [3] is Mus musculus. In words: Anticonvulsant against maximal electroshock induced convulsions after 30 min. The data set is classed as functional. In outline:
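Male Carworth Farms No. 1 mice, test agent given ip at 30, 100 and 300 mg/kg (one agent also at 600 mg/kg); read at 0.5 h. Electroshock via electrodes, with a drop of 0.9% saline in the eye first. Protection is abolition of the hind-limb tonic extension. One mouse per dose. Scored 0–4 by the lowest dose with noticeable activity.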

A short description of data set [4]: Protectivity index is the ratio of TD50 /MES ED50 from Phase-II evaluation. The data set is classed as functional. In outline:
(§2)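 MES protection: hind-limb tonic extension abolished; saline drop in eye before electrodes. sc Met: pentylenetetrazole 85 mg/kg as 0.5% solution sc in posterior midline, 30 min observation; protection: no clonic spasm episode of at least 5 s. Rotarod toxicity: falling off a 1-in. rod at 6 rpm within 1 min. PI = TD50/MES ED50.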

Data set [5] deals with Mus musculus. Briefly: Anticonvulsant against s.c. Metrazol-induced convulsions after 30 min. The class given is functional. In short, it runs like this:
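Mice (male Carworth Farms No. 1) got ip doses of 30, 100 or 300 mg/kg (600 mg/kg for one agent), checked at 0.5 h. Pentylenetetrazole 85 mg/kg as a 0.5% solution was injected sc in the posterior midline, then the animal was watched for 30 min. Protection means no threshold seizure (clonic spasms lasting ≥5 s). Single animals per dose; scored 0–4 by dose level.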

Data set [6] is filed under the species Mus musculus. Briefly: Anticonvulsant activity was determined by rotarod toxicity test (neurologic toxicity) at an interval of 0.5 h. As to conditions: in vivo. The class given is organism-based. In short, it runs like this: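 Phase I screen in male Carworth Farms No. 1 mice, ip at 30, 100 and 300 mg/kg, read at 0.5 h. Four mice per dose on a 1-in. knurled rod at 6 rpm; neurotoxicity is failure to remain on it for 1 min. Scored 0–4: 0 = none at 600 mg/kg, then 1–4 = activity at 600, 300, 100 or 30 mg/kg.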
In general terms: The rotarod test checks motor coordination on a turning rod.

The nature of data set [7]: Neurologic toxicity activity was determined by rotarod toxicity test (Phase IV Pharmacological Evaluation). The class given is organism-based. The note with it: mouse, in vivo.
Data set [8] is filed under the species Mus musculus. Briefly: Anticonvulsant activity was determined by maximum-induced convulsions electroshock seizure test (Phase II Pharmacological Evaluation). The data set is classed as functional.
The species named for data set [9] is Mus musculus. Briefly: Anticonvulsant activity was determined by maximum-induced convulsions electroshock seizure test (Phase IV Pharmacological Evaluation). The class given is functional.
Data set [10] concerns Mus musculus. In words: Anticonvulsant activity was determined by subcutaneous bicuculline test (CD97=2.70 mg/kg) (Phase V Pharmacological Evaluation). The class given is functional. As to conditions: sc.
Data set [11] concerns Mus musculus. In words: Anticonvulsant activity was determined by subcutaneous picrotoxin test (CD97=3.15 mg/kg) (Phase V Pharmacological Evaluation). The class given is functional. The note with it: sc.
Data set [12] has as its system Mus musculus. Briefly: Anticonvulsant activity was determined by subcutaneous pentylenetetrazole seizure test (Phase IV Pharmacological Evaluation). The class given is functional. As to conditions: sc. In outline:
as §1

The species named for data set [13] is Mus musculus. In words: Anticonvulsant activity was determined by maximum-induced convulsions electroshock seizure test (Phase III Pharmacological Evaluation). The data set is classed as functional.
Data set [14] deals with Mus musculus. In words: Anticonvulsant activity was determined by subcutaneous Metrazol-induced convulsions seizure test (Phase II Pharmacological Evaluation). The class given is functional. The note with it: sc. In short, it runs like this:
as §2

The subject of data set [15] is Mus musculus. In words: Anticonvulsant activity was determined by subcutaneous Metrazol-induced convulsions (sc MET)(Phase V Pharmacological Evaluation). The class given is functional. In short, it runs like this: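 Mice, normally eight per dose; Metrazol 85 mg/kg (CD97) as 0.5% solution sc in posterior midline. Animals isolated and observed 30 min; protection: no threshold seizure (a clonic spasm episode of at least 5 s).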

Data set [16] relates to Mus musculus. Briefly: Anticonvulsant activity was determined by subcutaneous Metrazol-induced convulsions seizure test (Phase IV Pharmacological Evaluation). The data set is classed as functional. The note with it: sc. In short, it runs like this:
as §1

Non-standard residues stand in square brackets, D forms with d. Residues, ends and D or L forms follow the SMILES beside them. ξ: configuration not given here. *: point of attachment. NHBn = c1ccc(CN*)cc1; ξA = CC(N)C(=O)O

Take `CC(=O)NC(C(=O)NCc1ccccc1)c1ccccc1` (stereo unspecified): the Protective Index was found to be 5.17 in data set [1] and 4.77 in data set [4]. Also, the TD50 in data set [2] amounted to 96.9 mg/kg; in data set [7] it was 241 mg/kg. The MES in the data set filed under Mus musculus [3] amounted to 4. This molecule also came in with an MET in the data set with Mus musculus [5] of 0. For the same molecule, in the data set listed under Mus musculus [6], the Toxicity was found to be 2. The ED50 in the data set listed under Mus musculus [8] amounted to 20.3 mg/kg; in the data set filed under Mus musculus [9] it was 46.7 mg/kg.

Regarding `CC(=O)NCC(=O)NC(C)C(=O)NCc1ccccc1` (stereo unspecified) (Ac-Gly-[ξA]-NHBn), the MES in the data set listed under Mus musculus [3] came to 0. This molecule also showed an MET with Mus musculus [5] of 0. Also, in the data set listed under Mus musculus [6], the Toxicity is on record as 0.

Take `CC(C)C(=O)NC(C)C(=O)NCc1ccccc1` (stereo unspecified): the MES in the data set listed under Mus musculus [3] stood at 0. In addition, in the data set on Mus musculus [5], the MET is 0. The molecule also displayed a Toxicity in the data set listed under Mus musculus [6] of 0.

Regarding `CC(=O)NC(C)C(=O)NCc1ccccc1` (stereo unspecified), the Protective Index in [1] is greater than 8.15; in data set [4] it was 5.93. Besides, in the data set filed under Mus musculus [3], the MES is 3. In addition, the ED50 in the data set with Mus musculus [10] turned out to be 205 mg/kg; in the data set on Mus musculus [11], 134 mg/kg; in the data set with Mus musculus [12] it was 266 mg/kg; in the data set listed under Mus musculus [13], 123 mg/kg; in the data set filed under Mus musculus [8], 76.5 mg/kg. This molecule also returned an MET with Mus musculus [5] of 0. This molecule also came in with a Toxicity in the data set filed under Mus musculus [6] of 1.

Turning to `CC(=O)NC(C)C(=O)NCc1cccc(F)c1` (stereo unspecified), the ED50 in the data set with Mus musculus [14] was 142 mg/kg; in the data set filed under Mus musculus [8], 77.4 mg/kg. In the data set listed under Mus musculus [3], this molecule had an MES of 3. Besides, the Protective Index in [4] is greater than 6.46. In addition, the MET in the data set on Mus musculus [5] is on record as 0. This molecule had a Toxicity in the data set listed under Mus musculus [6] of 0.

In the case of `CCCC(CCC)C(=O)O` [VALPROIC ACID], the 50% effective dose (ED50) with Mus musculus [14] was found to be 149 mg/kg; in the data set on Mus musculus [10] it was 360 mg/kg; in the data set with Mus musculus [15], 149 mg/kg; in the data set with Mus musculus [16], 388 mg/kg; with Mus musculus [11], 387 mg/kg; in the data set filed under Mus musculus [8], 272 mg/kg. For the same molecule, in the data set listed under Mus musculus [9], the ED50 was 665 mg/kg.

`CC(=O)NCC(C)C(=O)NCc1ccccc1` (stereo unspecified): the MES in the data set filed under Mus musculus [3] came to 2. This molecule came in with an MET with Mus musculus [5] of 0. The Toxicity in the data set filed under Mus musculus [6] is 0.

As to `CC(=O)NC(C)C(=O)NCC(=O)NCc1ccccc1` (stereo unspecified) (Ac-[ξA]-Gly-NHBn), in the data set listed under Mus musculus [3], the MES was determined as 0. This molecule also had an MET with Mus musculus [5] of 0. Besides, the Toxicity in the data set listed under Mus musculus [6] was determined as 0.

Regarding `CC(=O)NC(Cc1ccccc1)C(=O)NCc1ccccc1` (stereo unspecified), in the data set listed under Mus musculus [3], the MES is 0. Also, the MET in the data set with Mus musculus [5] was found to be 0. Also, the Toxicity in the data set filed under Mus musculus [6] turned out to be 0.

In the data set listed under Mus musculus [3], `CC(=O)NCCC(=O)NCc1ccccc1` returned an MES of 0. The same molecule came in with an MET in the data set with Mus musculus [5] of 0. For the same molecule, the Toxicity in the data set filed under Mus musculus [6] was 0.

As to `CC(NC(=O)C(C)(C)C)C(=O)NCc1ccccc1` (stereo unspecified), the MES in the data set listed under Mus musculus [3] was found to be 2. Moreover, the MET in the data set on Mus musculus [5] is recorded as 2. In addition, the Toxicity in the data set listed under Mus musculus [6] is listed as 0.

As for `CCC1(C)CC(=O)NC1=O` (stereo unspecified) [ETHOSUXIMIDE], the TD50 in data set [2] turned out to be 441 mg/kg; in [7], 879 mg/kg. For the same molecule, the ED50 worked out at 130 mg/kg with Mus musculus [14]; 459 mg/kg in the data set on Mus musculus [10]; 130 mg/kg with Mus musculus [15]; 192 mg/kg in the data set with Mus musculus [16]; 243 mg/kg in the data set on Mus musculus [11].

Molecule `CNC(=O)C(C)NC(C)=O` (stereo unspecified) came in with an MES in the data set filed under Mus musculus [3] of 0. Moreover, the MET with Mus musculus [5] is listed as 0. For the same molecule, in the data set filed under Mus musculus [6], the Toxicity is on record as 0.

Molecule `CC(=O)NC(C)C(=O)NC(c1ccccc1)c1ccccc1` (stereo unspecified) had an MES in the data set listed under Mus musculus [3] of 0. In addition, the MET with Mus musculus [5] turned out to be 0. This molecule showed a Toxicity in the data set filed under Mus musculus [6] of 0.

For the molecule `CSCCC(NC(C)=O)C(=O)NCc1ccccc1` (stereo unspecified), the MES in the data set listed under Mus musculus [3] was 2. In the data set on Mus musculus [5], this molecule gave an MET of 0. The Toxicity in the data set filed under Mus musculus [6] amounted to 0.

With `COc1cccc(CNC(=O)C(C)NC(C)=O)c1` (stereo unspecified), the MES in the data set filed under Mus musculus [3] is on record as 2. In the data set on Mus musculus [5], this molecule showed an MET of 0. This molecule displayed a Toxicity in the data set filed under Mus musculus [6] of 0.

Regarding `CC(=O)NCC(=O)NCc1ccccc1`, in the data set listed under Mus musculus [3], the MES is given as 2. In the data set with Mus musculus [5], this molecule had an MET of 0. Also, the Toxicity in the data set listed under Mus musculus [6] amounted to 2.

For `CC(=O)NC(C(=O)NCc1ccccc1)(c1ccccc1)c1ccccc1`, the MES in the data set filed under Mus musculus [3] came to 0. Also, the MET in the data set on Mus musculus [5] turned out to be 0. In addition, in the data set listed under Mus musculus [6], the Toxicity was determined as 0.

`CC(=O)NC(C(=O)NCc1ccccc1)C(C)C` (stereo unspecified) gave an MES in the data set listed under Mus musculus [3] of 2. The MET with Mus musculus [5] is 0. For the same molecule, in the data set listed under Mus musculus [6], the Toxicity is listed as 0.

The term TD50 denotes the 50% point of the dose-response relation for the toxic effect studied. The low end stands for greater toxicity, the high end for lower toxicity. One may read the ED50 as the dose that gives a 50% effect, or the effect in half of the subjects.

Values taken from ChEMBL document CHEMBL1123702, “Functionalized DL-amino acid derivatives. Potent new agents for the treatment of epilepsy” (J Med Chem, 1987).
